# Hits are enriched below; roughly 3.5% of the tested compounds scored in any of these assays.
# RGS4 pot: RGS4 potentiators or activators, primary screen, cell-based, HEK293 M3R inducible RGS4, calcium flux | carbachol calcium flux Fluo4; active compounds read low | B-score at 10 µM | actives 0.92% (n = 310,000);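 active = B-score of the integrated calcium signal more than 4 SD below the library mean, with starting fluorescence not abnormally high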;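 also: negative B-score means reduced calcium response which marks RGS4 activation or potentiation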
#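 Also added: carbachol at ECmax as muscarinic agonist stimulus; Assay system: HEK293 cells with stable M3R and inducible RGS4; Timing: overnight RGS4 induction, 30 min dye load 37 °C, 20 min compound RT; Measured by: Fluo4-AM (2 µM) calcium-flux fluorescence, kinetic read.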
# MrgX1 ag: agonists of human MrgX1 receptor, primary screen, HEK293 cells, Fluo-4 calcium flux | Mas-related G-protein coupled receptor member X1 (Homo sapiens), Q96LB2 | Fluo-4 calcium fluorescence, agonist mode; active compounds read high | B-score at 10 µM | actives 0.44% (n = 310,000);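 active = calcium response B-score plate-corrected fluorescence ratio at least 3 library SD, with starting fluorescence B-score inside 5 SD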
# Target sequence (Q96LB2 whole entry, looked up): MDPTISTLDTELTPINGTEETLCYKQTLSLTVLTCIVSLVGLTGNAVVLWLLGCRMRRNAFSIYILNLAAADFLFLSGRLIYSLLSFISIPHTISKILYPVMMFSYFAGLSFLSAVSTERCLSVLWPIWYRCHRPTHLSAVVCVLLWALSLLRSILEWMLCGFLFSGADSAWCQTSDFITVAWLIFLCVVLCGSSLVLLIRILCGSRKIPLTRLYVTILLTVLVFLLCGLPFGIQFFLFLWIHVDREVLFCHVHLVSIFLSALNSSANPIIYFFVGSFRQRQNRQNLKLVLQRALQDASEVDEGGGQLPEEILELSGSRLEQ
#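 Assay system: MrgX1-expressing HEK293 cells / Amount: fifteen thousand cells per well / Doses: test compound in the initial addition of three / Timing: cells plated overnight, dye loaded 0.5 h 37 °C, 0.5 h room temperature / Technique: kinetic calcium dye fluorescence, Fluo-4 NW / Control set: positive and negative controls per plate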
# RGS4 block: RGS4 inhibitors, primary screen, cell-based, HEK293 M3R inducible RGS4, calcium flux; Regulator of G-protein signaling 4 (Homo sapiens), P49798; Fluo-4 calcium flux; active compounds read high; triggered by carbachol at its EC20; B-score at 10 µM; actives 0.45% (n = 310,000);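 active = B-score, a plate-corrected calcium signal, over three deviations above library mean, with baseline fluorescence within five deviations of library mean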;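 also: RGS4 expression induced by doxycycline in cells with stable M3 receptor; B-score is computed from the integrated fluorescence ratio over baseline after carbachol; higher B-score means a larger calcium signal and so more RGS4 inhibition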
# Target sequence (P49798 whole entry, looked up): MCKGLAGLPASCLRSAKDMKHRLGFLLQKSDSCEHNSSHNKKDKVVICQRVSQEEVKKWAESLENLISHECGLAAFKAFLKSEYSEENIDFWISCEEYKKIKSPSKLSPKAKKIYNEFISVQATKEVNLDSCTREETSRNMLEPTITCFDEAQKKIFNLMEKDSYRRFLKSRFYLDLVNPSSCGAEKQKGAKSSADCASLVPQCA
# MrgX1 PAM: positive allosteric modulators of MrgX1, primary screen, HEK293 cells, Fluo-4 calcium flux; B-score at 10 µM; Mas-related G-protein coupled receptor member X1 (Homo sapiens), Q96LB2; AID 588675, 2011; actives 0.63% (n = 310,000); FDSS; active compounds read high;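 active = plate-corrected calcium response at least 3 library SD above typical, normal starting fluorescence, not activating the receptor alone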;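 also: compound read alongside a low EC10 to EC30 dose of BAM8-22 agonist; peak minus trough fluorescence over baseline measured at the second addition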
# MrgX1 antag: antagonists of human MrgX1 receptor, primary screen, HEK293 cells, Fluo-4 calcium flux; BAM8-22 antagonism; active compounds read low; Mas-related G-protein coupled receptor member X1 (Homo sapiens), Q96LB2; AID 588676, 2011; B-score at 10 µM; actives 1.3% (n = 310,000);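 active = calcium-response B-score plate-corrected more than 3 library SD below zero, starting fluorescence within 5 deviations, no agonist response on first addition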;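 also: peak minus trough fluorescence over baseline after final BAM8-22 challenge near maximal dose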
# The depositor's hits bear a star; i = inactive; . = not tested or not shown.
SMILES,RGS4 pot,MrgX1 ag,RGS4 block,MrgX1 PAM,MrgX1 antag
CC(C)OC(=O)c1cccnc1SCc1cc(=O)n2ccccc2n1,i,i,i,i,i
CC(=O)OCC(=O)Nc1ccc([N+](=O)[O-])cc1Cl,i,i,i,i,i
Cc1nc(N)c(C#N)c(-c2ccc3c(c2)OCO3)c1C,i,i,i,i,i
CCCCC1(C)OC(=O)C(=Cc2ccc(N(C)C)cc2)C(=O)O1 (configuration not stated),i,29*,i,i,i
Cc1ccc(-n2c(SCC(N)=O)nnc2-c2ccc(S(=O)(=O)N3CCCCC3)cc2)c(C)c1,-7.1*,i,i,i,i
CC(=O)c1ccc(-c2ccc(C(=O)N(C)c3c(N)n(Cc4ccccc4)c(=O)[nH]c3=O)o2)cc1,i,i,i,i,i
O=C(O)c1c2c(nc3ccccc13)/C(=C/c1cccc([N+](=O)[O-])c1)CCC2,i,i,i,18*,i
O=C(CSc1nc2[nH]ncc2c(=O)[nH]1)NCc1ccc(F)cc1,i,i,i,i,i
CCOC(=O)C1(CCOc2ccccc2)CCN(Cc2cc(OC)c3c(c2)OCO3)CC1,i,i,i,i,i
Cc1nc2ccc3nc(NC(=O)c4ccc5c(c4)OCCO5)sc3c2s1,i,i,i,i,i
O=C(O)CN1C(=O)/C(=C/c2cccc(Cl)c2)Oc2ccccc21,i,i,i,i,i
O=C(NCc1cc([N+](=O)[O-])ccc1O)c1cc(-c2ccncc2)nc2ccccc12,-9.1*,i,i,i,i
CN(C)c1ccc(/C=C(\C#N)C(=O)c2ccccc2)cc1,i,i,i,i,-6.3*
O=C(CCC(=O)OCC(=O)c1cccc([N+](=O)[O-])c1)Nc1ccccc1Cl,i,i,i,i,-7*
CCc1ccc(S(=O)(=O)/N=C2\C=CC(=O)c3ccccc32)cc1,i,i,i,i,i
O=C(CSCc1cc(=O)n2ccsc2n1)Nc1ccc(F)cc1,i,i,i,i,i
O=C(COC(=O)c1ccc2ccccc2c1)Nc1ncc(C(F)(F)F)cc1Cl,i,i,i,i,i
N#C/C(=C\c1cccc(O)c1)C(=O)Nc1ccc2c(c1)OCCO2,i,i,i,17*,i
Cc1cccc(NC(=O)CCc2nnc3ccc(NCc4ccco4)nn23)n1,i,i,i,i,i
COc1ccc(C2C=C(c3ccccc3)Nc3ncnn32)cc1 (configuration not stated),i,i,i,10*,i
COC(=O)c1sc(N)c(C(=O)OC)c1COC(=O)C12CC3CC(CC(O)(C3)C1)C2,i,i,i,i,i
CCC(C)[C@H]1CN=C(N)N1CCc1cccc2ccccc12 (some centres not stated),i,i,i,i,i
COc1ccc(N2CC(O)=C(c3nc(-c4ccc(F)cc4)cs3)C2=N)cc1Cl,i,i,i,i,i
CCOC(=O)c1ccc(Nc2ncccc2[N+](=O)[O-])cc1,i,i,i,i,-5.8*
O=C(Nc1cccnc1)c1cc(-c2cccc(Br)c2)nc2ccccc12,-7.1*,i,i,i,i
SMILES,RGS4 pot,MrgX1 ag,RGS4 block,MrgX1 PAM,MrgX1 antag
CC(C)OCCCNC(=O)c1cc2c(=O)n(C)c3ccccc3c2n1C,i,i,i,i,i
Cn1c(SCC(=O)Nc2ccc3c(c2)OCCO3)nnc1-c1ccncc1,i,i,i,i,i
COCCC(=O)N1CCCC(CNS(=O)(=O)c2ccc(OC)cc2)C1 (configuration not stated),i,i,i,i,i
CC1(C)Cc2c(cnn2-c2ccc(F)cc2)C(NC(=O)CCc2ccncc2)C1 (configuration not stated),i,.,i,.,.
CC(=O)N(C1=C(Cl)C(=O)c2ccccc2C1=O)C1CCCCC1,i,i,i,i,-9.6*
COc1ccc(C(=O)/C=C/c2cccc(OCc3ccccc3)c2)cc1CSCC(=O)O,i,30*,i,i,i
Cc1ccc(C)c(NC(=O)C2CC=CCC2C(=O)O)c1 (configuration not stated),i,i,i,i,i
O=C1N=C(N2CCc3ccccc3C2)S/C1=C\c1cccc(O)c1,-8.3*,i,i,i,i
N#Cc1cc(-c2ccccc2)nnc1Sc1ccc(F)cc1,i,i,i,i,i
CN(CC(=O)Nc1ccccc1N1CCCC1)S(=O)(=O)c1ccc(F)cc1,i,i,i,i,i
O=C(Cc1cccs1)NNC(=S)NC(=O)c1ccccc1,i,43*,i,i,i
CCOC(=O)C1CCN(C(=O)CCCn2nc(C)c3c(C)n(-c4ccc(C)cc4)nc3c2=O)CC1,i,i,i,i,i
N#C/C(=C\c1ccc(N2CCCCC2)o1)C(=O)Nc1cccc(Br)c1,i,53*,i,i,i
Oc1cccc2ccc(Nc3ccccn3)nc12,i,i,i,i,-7.4*
O=C(COC(=O)c1n[nH]c2ccccc12)c1cccc(Br)c1,i,i,i,i,-5.4*
C=CCn1c(-c2c(C)nc3cc(C)ccn23)n[nH]c1=S,i,i,i,i,-5.9*
NC[C@H](O)c1ccc(O)c(O)c1,.,39*,.,i,i
Cc1nc2ccc(F)cc2cc1C(=O)NC(C)C,i,i,i,i,i
O=[N+]([O-])CC(c1ccc(F)cc1)c1c[nH]c2ccccc12 (configuration not stated),i,i,i,6.5*,i
Cc1cc2cccc(C)c2nc1SCC(=O)NNC(=O)c1ccco1,i,i,i,12*,i
Oc1ccccc1N1CCN(c2ncnc3scc(-c4ccc(F)cc4)c23)CC1,i,i,i,i,i
O=C(CC1S/C(=N/N=C/c2ccco2)NC1=O)Nc1cccc(Cl)c1Cl (configuration not stated),i,i,i,i,i
COC(=O)C1=C(C)N(C)C(C)=C(C(=O)OC)C1c1ccc(F)c(Br)c1,-7.2*,i,i,i,i

# Bioassay records (PubChem)
